Data taken from ChEMBL document CHEMBL1136783, “New cytotoxic and water-soluble bis(2-phenylazopyridine)ruthenium(II) complexes” (J Med Chem, 2003).

Legend:
[1] = system: A2780; assay: Cytotoxicity against human ovarian carcinoma A2780 cell line; format: functional, cell-based
Method in brief: (§1)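 Cells kept in log-phase DMEM with 10% fetal calf serum, penicillin/streptomycin and Glutamax. Seeded at 2000 cells/well and allowed 48 h adhesion at 37 °C, 5% CO2. Exposed 72 h to compound diluted from a DMSO stock into complete medium, final 0.01 to 0.0001 mg/mL, in quadruplicate. Vehicle control contained 1% DMSO. Proliferation read by MTT (1 h, DMSO solubilization, OD 590 nm).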

[2] = system: A2780; assay: Cytotoxicity against human ovarian carcinoma A2780cisR cell line; format: functional, cell-based; method in brief: as §1

## beta-[Ru(azpy)2(NO3)2] CHCl3
[1]
  IC50: 9.7 µM
[2]
  IC50: 12.1 µM

## alpha-[Ru(azpy)2(mal)]
[1]
  IC50: 7.9 µM
[2]
  IC50: 6.2 µM

## alpha-[Ru(azpy)2(NO3)2]
[1]
  IC50: 8.5 µM
[2]
  IC50: 6.3 µM

## beta-[Ru(azpy)2Cl2] CHCl3
[1]
  IC50: 1.6 µM
[2]
  IC50: 7.3 µM

## CARBOPLATIN
[1]
  IC50: 8.2 µM
[2]
  IC50: 41.6 µM

## CISPLATIN
[1]
  IC50: 2.3 µM
[2]
  IC50: 7.8 µM

## alpha-[Ru(azpy)2(cbdca-O,O')]
[1]
  IC50: 7.2 µM
[2]
  IC50: 4.9 µM

## alpha-[Ru(azpy)2Cl2]
[1]
  IC50: 0.85 µM
[2]
  IC50: 0.98 µM
